Laboratory results reported in PMC3353655 (Journal of the American Chemical Society, 2012).

Tests used:
SrtA = assay: Inhibition of SrtA catalyzed cleavage of a peptide substrate; type: biochemical, Staphylococcus aureus; conditions: peptide at a concentration of up to 1 mM; data not shown
Procedure, shortened: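 SrtA cleaved a peptide substrate; this reaction has a Km of 80 μM. The test compound was tested at concentrations up to 1 mM.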

Sortase B (SrtB) = biological target: T1, Sortase B (SrtB) (Staphylococcus aureus, UniProt Q2FZE3); assay: Fluorescence polarization binding of fluorescein-labeled lantipeptides to SrtB
T1 sequence (Q2FZE3 31-244 limits assumed): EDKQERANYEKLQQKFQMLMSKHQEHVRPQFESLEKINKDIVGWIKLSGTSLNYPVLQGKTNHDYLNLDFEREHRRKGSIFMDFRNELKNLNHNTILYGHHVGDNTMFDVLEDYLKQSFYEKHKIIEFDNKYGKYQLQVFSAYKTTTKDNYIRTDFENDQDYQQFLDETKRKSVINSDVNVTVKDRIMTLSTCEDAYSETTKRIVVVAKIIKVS
Procedure, shortened: (§1)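 Binding constants were measured by fluorescence polarization. Test compounds were synthetic lantipeptides labeled with 5-carboxyfluorescein, with a C-terminal polyethylene glycol tail added for solubility. Sortase B was run in the same format as Sortase A. Each data point is the average of at least three independent measurements.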

Sortase A (SrtA) = biological target: T2, Sortase A (SrtA) (Staphylococcus aureus, UniProt Q2FV99); assay: Fluorescence polarization binding of fluorescein-labeled lantipeptides to SrtA; conditions: SrtA binding compared with 2(2S,6R)
T2 sequence (Q2FV99 60-206 limits assumed): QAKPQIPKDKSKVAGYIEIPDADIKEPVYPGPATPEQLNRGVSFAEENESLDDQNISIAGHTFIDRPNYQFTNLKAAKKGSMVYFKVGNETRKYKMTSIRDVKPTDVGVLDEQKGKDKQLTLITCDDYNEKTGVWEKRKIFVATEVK
Procedure, shortened: as §1

Row | SMILES | inhibition of SrtA catalyzed cleavage of a peptide substrate (SrtA) | affinity to SrtB (in words) (Sortase B (SrtB); fluorescein-labeled peptide) | Kd (Sortase B (SrtB); read-out: Kd [μM], SrtB, SrtA was replaced by Sortase B (SrtB), 50 mM Tris HCl, 50 mM NaCl, 5 mM CaCl2, 1.2 mM TCEP, average of at least three independent measurements) [µM] | fold weaker binder than 2(2S,6R) (Sortase A (SrtA)) [fold]
1 | CC[C@H](C)[C@H](NC(=O)[C@H](CCCNC(=N)N)NC(=O)CNC(=O)[C@H](Cc1c[nH]c2ccccc12)NC(=O)[C@@H]1CSC[C@@H](NC(=O)[C@H](Cc2ccc(O)cc2)NC(=O)[C@H](Cc2c[nH]c3ccccc23)NC(=O)[C@H](CC(C)C)NC(=O)CNC(=O)[C@H](CCCNC(=N)N)NC(=O)c2ccc3c(c2)C(=O)OC32c3ccc(O)cc3Oc3cc(O)ccc32)C(=O)N[C@@H](CC(C)C)C(=O)N[C@@H](CO)C(=O)N1)C(=O)NCC(=O)N[C@@H](CCCNC(=N)N)C(=O)N[C@@H](CCCNC(=N)N)C(=O)NCCCOCCOCCOCCCNC(=O)CCC(=O)NCCCOCCOCCOCCCNC(=O)CCC(=O)NCCCOCCOCCOCCCNC(=O)CCC(=O)N[C@@H](C)C(=O)O [2(2S,6R)] | unable to inhibit | no detectable affinity | > 300 | 
2 | CC[C@H](C)[C@H](NC(=O)[C@H](CCCNC(=N)N)NC(=O)CNC(=O)[C@H](Cc1c[nH]c2ccccc12)NC(=O)[C@@H]1CSC[C@@H](NC(=O)[C@H](Cc2ccc(O)cc2)NC(=O)[C@H](Cc2c[nH]c3ccccc23)NC(=O)[C@H](CC(C)C)NC(=O)CNC(=O)[C@H](CCCNC(=N)N)NC(=O)c2ccc3c(c2)C(=O)OC32c3ccc(O)cc3Oc3cc(O)ccc32)C(=O)N[C@@H](CC(C)C)C(=O)N[C@@H]([C@@H](C)O)C(=O)N1)C(=O)NCC(=O)N[C@@H](CCCNC(=N)N)C(=O)N[C@@H](CCCNC(=N)N)C(=O)NCCCOCCOCCOCCCNC(=O)CCC(=O)NCCCOCCOCCOCCCNC(=O)CCC(=O)NCCCOCCOCCOCCCNC(=O)CCC(=O)N[C@@H](C)C(=O)O [6(2S,6R)] |  |  |  | 10
